Hsp70 activator – Hsp70 transcriptional activation, primary screen | HeLa Hsp70 promoter luciferase reporter, luminescence; scaled: vehicle 0, proteasome-inhibitor control 100% | activation, % at 10 µM | 200,000 tested, 0.04% active | AID 1203;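 active = activation above the mean across all tested compounds plus 3 SD, cutoff set per campaign, cut at about 5.5% in these data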;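 also: 100% = MG132 at 30 µM as the positive control and 0% = DMSO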
HSF1 inh – HSF1 inhibition. NIH3T3-HGL HSE-luciferase, MG132-induced, luminescence 8 h; hits give low values. activity change, negative = inhibition, % at 7.5 µM (by protocol). 300,000 tested, 0.77% active;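 active = more than half of replicate wells show activity change below -50%, luminescence cut by over half; inconclusive = some wells, but at most half, below -50%; inactive = no replicate well below -50%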;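 also: luciferase reports HSF-1 transcriptional activity via heat shock element; 0% = median of DMSO wells and -100% = zero luminescence signal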
Lmaj promast – inhibitors of Leishmania major promastigote growth; Leishmania major promastigotes, resazurin fluorescence viability; inhibition, % at 10 µM; 200,000 tested, 9% active; AID 1063; in the data active = inhibition above about 50%;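 also: promastigotes grown with compound for 44 hours at 28 °C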
T cruzi repl – blocks replication of Trypanosoma cruzi | T. cruzi beta-gal in NIH3T3, luminescence, 90 h | inhibition, % (test concentration not listed) | 300,000 tested, 1.4% active;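 active = mean inhibition across valid replicates above about 55%, limit read from the data; inconclusive = mean below that limit but half or more replicates reach it; inactive = mean below it, under half of replicates reach it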;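 also: signal also drops with host cell toxicity which is not excluded here; 0% = plate median of DMSO wells and 100% = zero luminescence signal; higher percent means less beta-gal luminescence so fewer parasites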
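compound dosing = single 50 nL compound addition per well in DMSO | material = NIH/3T3 host cells with β-galactosidase reporter T. cruzi | input = 5,000 host fibroblasts per well | timing = ≥90 h infection period, 3 h prior cell attachment | read-out basis = percent inhibition of parasite-derived β-gal signal | detection = GalScreen β-gal luminescence, detergent lysis, 60 min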
HSF1 activator – increases HSF-1 driven luciferase reporter signal; NIH3T3-HGL HSF-1 luciferase reporter, MG132, 8 h; 100% = twice DMSO control signal; activation, % at 9 µM; 300,000 tested, 1.7% active; AID 504408;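 active = mean replicate activation of at least 50% with a set share of replicates each reaching 50%; inconclusive = only one of those two conditions met; inactive = mean below 50% and too few replicates reaching it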;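 also: 0% = median of the neutral control wells and 100% = twice that signal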
* marks the source's active call; other numbers are inactive results; ? = inconclusive; . = no result given. This excerpt belongs to a sample that is enriched for hits.

SMILES	Hsp70 activator	HSF1 inh	Lmaj promast	T cruzi repl	HSF1 activator
Cc1cc(C(C)(C)C)cc(S(=O)(=O)Nc2ccc(O)c(C(=O)O)c2)c1C	0	2	-6	-17	0
CCOC(=O)C1CCN(C(=O)c2ccc3c(Cl)c4c(nc3c2)CCCC4)CC1	.	261	.	-6	316*
CCN(CC)C(=O)CSc1nc(C)cc(C)c1C#N	0	-5	-4	-2	8
COc1ccc(NS(=O)(=O)c2cccc(NC(=O)CCC(=O)c3ccc(Cl)cc3)c2)cc1	0	11	80*	-16	22
Fc1ccc(CNc2nc(-c3cccnc3)nc3ccccc23)cc1	.	-4	.	56*	12
Oc1ccc2ccccc2c1CN1CCOCC1	.	71	.	-17	83*
COc1ccc(-c2csc(-c3cccnc3)n2)cc1C	0	-8	80*	16	-1
COc1ccccc1NC(=S)Nc1ccccn1	1	11	-7	-1	38
COc1ccc(CCNC(=O)c2ccccc2N(C)S(=O)(=O)c2ccccc2)cc1	1	1	80*	32	7
CCCCc1ccc(NC(=O)C2CCCO2)cc1 (configuration not stated)	0	19	-3	3	63*
Cc1ccc(O)c(/C=N/NC(=O)C2=NNC(c3ccccc3)(c3ccccc3)C2)c1	0	.	100*	.	.
CSC(=NC#N)N1CCN(c2ccc(Cl)cc2)CC1	0	27	24	-28	56*
CC1(C(=O)OCC(=O)Nc2ccc(C(N)=O)cc2)CC1(Cl)Cl (configuration not stated)	0	3	-2	-6	10
C/C(=C\C=C\c1ccccc1)C(=O)c1c(C)cc(C)[nH]c1=O	0	1	-3	16	10
CCCCCN1CC(=O)N2[C@@H](Cc3c([nH]c4ccccc34)C2(C)C)C1=O	.	-3	.	0	7
Cc1cccc(OCC(=O)NCCCNC(=O)c2ccncc2)c1	.	0	.	-9	8
Cc1ccc(C(=O)Cn2nc(C(=O)O)c3ccccc3c2=O)cc1C	.	28	.	-11	64*
COc1ccc(-c2noc(COc3ccc4c(c3)OCO4)n2)cc1	-1	-4	-1	8	-6
CCOc1ccccc1N1CC(C(=O)N2CCOCC2)CC1=O (configuration not stated)	.	-1	.	-10	6
O=C(Nc1ccc(Nc2ccccc2)cc1)c1cc([N+](=O)[O-])ccc1Cl	.	107	.	41	134*
CC(C)OC(=O)c1sc2nc(-c3ccccc3)ccc2c1N	0	-67*	-6	19	-71
COc1ccc2ccccc2c1/C=N/NC(=O)c1cccc(Br)c1	0	-5	-15	-5	13
COC(=O)c1cc(=O)n(-c2ccccc2)c(=Nc2ccccc2)s1	0	22	87*	16	41
CC1CCN(c2ccc(C(=O)NCc3cccs3)cn2)CC1	0	39	-2	7	52*
CN(C)CCCn1c(SCC(=O)N2CC(=O)Nc3ccccc32)nc2ccccc2c1=O	0	3	7	25	1
SMILES	Hsp70 activator	HSF1 inh	Lmaj promast	T cruzi repl	HSF1 activator
S=C(Nc1ccccc1)N1CCC(C2CCN(C(=S)Nc3ccccc3)CC2)CC1	.	-7	.	5	-2
Cc1ccc(S(=O)(=O)N2CCN(CC(=O)N/N=C\c3ccc(O)c(O)c3)CC2)cc1	.	-6	.	-14	-14
CC(C)[C@H](NC(=O)N1CC(=O)Nc2ccccc21)C(=O)N[C@@H](C(=O)O)c1ccccc1	.	-2	.	-23	5
Cc1onc(-c2c(Cl)cccc2Cl)c1C(=O)N/N=C(\N)COc1ccc(Cl)cc1	0	0	97*	41	9
Cc1cc(=O)oc2cc(OC(=O)CCCCCN3C(=O)c4ccccc4C3=O)ccc12	0	5	-1	-2	-23
C/C(=N\NC1=NCCN1)c1ccc(N)c([N+](=O)[O-])c1	.	-72*	.	28	-75
CCOc1ccc(N(CC(=O)NCCc2ccccc2)C(=O)CCC(=O)Nc2cc(C)ccn2)cc1	.	-2	.	12	2
O=C(Nc1nnc(-c2ccncc2)s1)Nc1ccccc1F	0	15	60*	-11	5
COc1ccc2c(c1)c(C(=O)CNc1nc(C)cs1)c(C)n2C	0	25	26	21	61*
c1ccc(-c2nc(NCCCn3ccnc3)c3ccccc3n2)cc1	0	-10	54*	20	-8
Clc1ccc(/C=C/c2nc3ccccc3[nH]2)c(Cl)c1	0	-29	37	58*	-36
Fc1ccc(C(CCCn2nnc(-c3cccnc3)n2)c2ccc(F)cc2)cc1	0	9	16	62*	23
O=C(CN1C2=NCCCN2c2ccccc21)c1ccc(Cl)cc1Cl	0	23	100*	51	37
CCO[C@@H]1OC(C(=O)N2CCCCCCC2)=C[C@H](c2ccc(C(F)(F)F)cc2)[C@H]1CCCO	0	-5	-2	27	-4
O=C(Nc1ccc(N2CCCCC2)c(Cl)c1)c1ccc2c(c1)OCCO2	0	-46	15	7	-57
CCn1c(SCC(=O)Nc2ccc3c(c2)n(C)c(=O)n3C)nnc1-c1ccncc1	.	-8	.	5	-11
Cc1cc(Cl)c(OCCOCCN2CCN(C)CC2)c(Br)c1	.	2	.	59*	0
CCn1cc(CN2CCCC(C(=O)Nc3ccc(-c4cscn4)cc3)C2)c(C)n1 (configuration not stated)	.	-5	.	37	4
CCN(CC)C(=O)COc1ccc(CC(=O)O)cc1OC	0	-2	-5	-3	-4
Cc1ccc(CNC(=O)C2CCN(S(=O)(=O)c3c(C)noc3C)CC2)cc1	0	-10	99*	14	-20
Cc1ccccc1OCc1nc(-c2ccc(NC(=O)c3cccs3)cc2)no1	0	10	71*	37	27
CCOC(=O)C1(CCOc2ccccc2)CCN(Cc2cc(OC)c3c(c2)OCO3)CC1	0	27	84*	60*	57*
O=C(NCCOc1cccc2cccnc12)c1cccs1	0	1	-1	-8	13
COc1ccc(/C=C2\CCC/C(=C\C=N\N(C)C)C2=O)cc1	0	23	93*	-21	?
O=C(CNC(=O)C1CCCCC1)OCC(=O)c1ccc(Br)cc1	.	16	.	-3	65*
CN1CCN(C(c2ccccn2)c2cc(Cl)c3cccnc3c2O)CC1 (configuration not stated)	0	-13	-1	?	-19

Compound activity (PubChem)
